Measured values: ChEMBL document CHEMBL3046938, “Synthesis and fungicidal activity of novel 2-oxocycloalkylsulfonylureas” (J Agric Food Chem, 2005)
Converted amounts (≈) assume the structure as drawn.

Legend:
Fusarium graminearum [1] = experiment: Fungicidal activity against Fusarium graminearum assessed as mycelial growth inhibition in potato dextrose agar at 50 ug/mL at 24 +/- 0.5 degC; assay type: functional
How it was run: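 Single-concentration screen against G. zeae by mycelium growth rate test. Compound in acetone was mixed into PDA at 50 μg/mL, fungus cakes were placed on the plates and grown at 24 ± 0.5 °C, with an acetone blank and three replicates. Percent inhibition was recorded.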

[2] = system: Colletotrichum orbiculare; experiment: Fungicidal activity against Colletotrichum orbiculare assessed as mycelial growth inhibition in potato dextrose agar at 24 +/- 0.5 degC; assay type: functional, organism-based
How it was run: (§1)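 Mycelium growth rate test. Compounds in acetone were mixed into PDA at 100, 50, 25, 12.5 and 6.25 μg/mL, fungus cakes were placed on the plates and grown at 24 ± 0.5 °C, with an acetone blank and three replicates. Inhibition rates were measured, and EC50 and EC90 were estimated by logit analysis.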

Fusarium graminearum [3] = experiment: Fungicidal activity against Fusarium graminearum assessed as mycelial growth inhibition in potato dextrose agar at 24 +/- 0.5 degC; assay type: functional, organism-based; how it was run: as §1
Rhizoctonia solani = experiment: Fungicidal activity against Rhizoctonia solani assessed as mycelial growth inhibition in potato dextrose agar at 24 +/- 0.5 degC; assay type: functional, organism-based; how it was run: as §1
[4] = system: Fusarium oxysporum f. sp. vasinfectum; experiment: Fungicidal activity against Fusarium oxysporum f. sp. vasinfectum assessed as mycelial growth inhibition in potato dextrose agar at 24 +/- 0.5 degC; assay type: functional, organism-based; how it was run: as §1
Pythium aphanidermatum = experiment: Fungicidal activity against Pythium aphanidermatum assessed as mycelial growth inhibition in potato dextrose agar at 24 +/- 0.5 degC; assay type: functional, organism-based; how it was run: as §1
Verticillium dahliae = experiment: Fungicidal activity against Verticillium dahliae assessed as mycelial growth inhibition in potato dextrose agar at 24 +/- 0.5 degC; assay type: functional, organism-based; how it was run: as §1
Botrytis cinerea = experiment: Fungicidal activity against Botryotinia fuckeliana assessed as mycelial growth inhibition in potato dextrose agar at 24 +/- 0.5 degC; assay type: functional, organism-based; how it was run: as §1

Compound: O=C(NC1CCCCCCCCCCC(=O)OCCC1)NS(=O)(=O)C1CCCCCCCCCCC1=O (stereo not drawn)
- inhibition at 50 µg/mL (Fusarium graminearum [1]): 26.1%

Compound: Cc1ccnc(NC(=O)NS(=O)(=O)C2CCCCCCCCCCC2=O)n1 (stereo not drawn)
- inhibition at 50 µg/mL (Fusarium graminearum [1]): 18.1%

Compound: COc1cc(Cl)nc(NC(=O)NS(=O)(=O)C2CCCCCCCCCCC2=O)n1 (stereo not drawn)
- inhibition at 50 µg/mL (Fusarium graminearum [1]): 34.5%

Compound: COc1cc(OC)nc(NC(=O)NS(=O)(=O)C2CCCCCCCCCCC2=O)n1 (stereo not drawn)
- inhibition at 50 µg/mL (Fusarium graminearum [1]): 26.5%

Compound: Cc1cc(C)nc(NC(=O)NS(=O)(=O)C2CCCCCCCCCCC2=O)n1 (stereo not drawn)
- inhibition at 50 µg/mL (Fusarium graminearum [1]): 18.1%

Compound: CCc1cc(CC)nc(NC(=O)NS(=O)(=O)C2CCCCCCCCCCC2=O)n1 (stereo not drawn)
- inhibition at 50 µg/mL (Fusarium graminearum [1]): 55.6%

Compound: CCCc1cc(CCC)nc(NC(=O)NS(=O)(=O)C2CCCCCCCCCCC2=O)n1 (stereo not drawn)
- inhibition at 50 µg/mL (Fusarium graminearum [1]): 34.5%

Compound: CC(C)c1cc(C(C)C)nc(NC(=O)NS(=O)(=O)C2CCCCCCCCCCC2=O)n1 (stereo not drawn)
- inhibition at 50 µg/mL (Fusarium graminearum [1]): 55.6%

Compound: Cc1ccc(NC(=O)NS(=O)(=O)C2CCCCCCCCCCC2=O)cc1 (stereo not drawn)
- inhibition at 50 µg/mL (Fusarium graminearum [1]): 34.5%

Compound: COc1ccc(NC(=O)NS(=O)(=O)C2CCCCCCCCCCC2=O)cc1 (stereo not drawn)
- inhibition at 50 µg/mL (Fusarium graminearum [1]): 18.1%

Compound: O=C(Nc1ccc(Cl)cc1)NS(=O)(=O)C1CCCCCCCCCCC1=O (stereo not drawn)
- inhibition at 50 µg/mL (Fusarium graminearum [1]): 49%

Compound: O=C(Nc1ccccc1Cl)NS(=O)(=O)C1CCCCCCCCCCC1=O (stereo not drawn)
- inhibition at 50 µg/mL (Fusarium graminearum [1]): 49%

Compound: O=C(Nc1ccc(F)cc1)NS(=O)(=O)C1CCCCCCCCCCC1=O (stereo not drawn)
- inhibition at 50 µg/mL (Fusarium graminearum [1]): 18.1%

Compound: O=C(Nc1ccc(Cl)c(Cl)c1)NS(=O)(=O)C1CCCCCCCCCCC1=O (stereo not drawn)
- inhibition at 50 µg/mL (Fusarium graminearum [1]): 55.6%

Compound: O=C(Nc1cc(Cl)ccc1Cl)NS(=O)(=O)C1CCCCCCCCCCC1=O (stereo not drawn)
- inhibition at 50 µg/mL (Fusarium graminearum [1]): 81.6%
- EC50 [2]: 13.5 µg/mL (≈ 30.1 µM)
- EC90 [2]: 64.3 µg/mL (≈ 143 µM)
- EC50 (Fusarium graminearum [3]): 31.5 µg/mL (≈ 70 µM)
- EC90 (Fusarium graminearum [3]): 169 µg/mL (≈ 377 µM)
- EC50 (Rhizoctonia solani): 38.9 µg/mL (≈ 86.6 µM)
- EC90 (Rhizoctonia solani): 106 µg/mL (≈ 235 µM)
- EC50 [4]: 19.5 µg/mL (≈ 43.5 µM)
- EC90 [4]: 53.8 µg/mL (≈ 120 µM)
- EC50 (Pythium aphanidermatum): 16.7 µg/mL (≈ 37.1 µM)
- EC90 (Pythium aphanidermatum): 49.9 µg/mL (≈ 111 µM)
- EC50 (Verticillium dahliae): 22 µg/mL (≈ 49 µM)
- EC90 (Verticillium dahliae): 142 µg/mL (≈ 316 µM)
- EC50 (Botrytis cinerea): 7.8 µg/mL (≈ 17.4 µM)
- EC90 (Botrytis cinerea): 33.8 µg/mL (≈ 75.1 µM)

Compound: Cc1cccc(NC(=O)NS(=O)(=O)C2CCCCCCCCCCC2=O)c1 (stereo not drawn)
- inhibition at 50 µg/mL (Fusarium graminearum [1]): 34.5%

Compound: Cc1ccc(NC(=O)NS(=O)(=O)C2CCCCCCCCCCC2=O)cc1C (stereo not drawn)
- inhibition at 50 µg/mL (Fusarium graminearum [1]): 77.3%
- EC50 [2]: 30.4 µg/mL (≈ 74.5 µM)
- EC90 [2]: 105 µg/mL (≈ 256 µM)
- EC50 (Fusarium graminearum [3]): 39 µg/mL (≈ 95.5 µM)
- EC90 (Fusarium graminearum [3]): 176 µg/mL (≈ 431 µM)
- EC50 (Rhizoctonia solani): 112 µg/mL (≈ 274 µM)
- EC90 (Rhizoctonia solani): 556 µg/mL (≈ 1360 µM)
- EC50 [4]: 24 µg/mL (≈ 58.8 µM)
- EC90 [4]: 98 µg/mL (≈ 240 µM)
- EC50 (Pythium aphanidermatum): 33.5 µg/mL (≈ 82.1 µM)
- EC90 (Pythium aphanidermatum): 124 µg/mL (≈ 303 µM)
- EC50 (Verticillium dahliae): 33.7 µg/mL (≈ 82.5 µM)
- EC90 (Verticillium dahliae): 484 µg/mL (≈ 1180 µM)
- EC50 (Botrytis cinerea): 9.57 µg/mL (≈ 23.4 µM)
- EC90 (Botrytis cinerea): 35.9 µg/mL (≈ 87.8 µM)

Compound: O=C(Nc1cccc([N+](=O)[O-])c1)NS(=O)(=O)C1CCCCCCCCCCC1=O (stereo not drawn)
- inhibition at 50 µg/mL (Fusarium graminearum [1]): 18.1%

Compound: O=C(Nc1cccc(Cl)c1)NS(=O)(=O)C1CCCCCCCCCCC1=O (stereo not drawn)
- inhibition at 50 µg/mL (Fusarium graminearum [1]): 42%

Compound: CC(=O)c1ccc(NC(=O)NS(=O)(=O)C2CCCCCCCCCCC2=O)cc1 (stereo not drawn)
- inhibition at 50 µg/mL (Fusarium graminearum [1]): 9.3%

Compound: O=C1CCCCCCCCCCC1S(=O)(=O)Nc1ccc(Cl)cc1 (stereo not drawn)
- inhibition at 50 µg/mL (Fusarium graminearum [1]): 72.6%
- EC50 [2]: 13.8 µg/mL (≈ 37 µM)
- EC90 [2]: 54.8 µg/mL (≈ 147 µM)
- EC50 (Fusarium graminearum [3]): 30 µg/mL (≈ 80.8 µM)
- EC90 (Fusarium graminearum [3]): 414 µg/mL (≈ 1110 µM)
- EC50 (Rhizoctonia solani): 6.82 µg/mL (≈ 18.3 µM)
- EC90 (Rhizoctonia solani): 57 µg/mL (≈ 153 µM)
- EC50 [4]: 24.6 µg/mL (≈ 66.1 µM)
- EC90 [4]: 293 µg/mL (≈ 788 µM)
- EC50 (Pythium aphanidermatum): 17.6 µg/mL (≈ 47.3 µM)
- EC90 (Pythium aphanidermatum): 59.6 µg/mL (≈ 160 µM)
- EC50 (Verticillium dahliae): 10.2 µg/mL (≈ 27.5 µM)
- EC90 (Verticillium dahliae): 55.3 µg/mL (≈ 149 µM)
- EC50 (Botrytis cinerea): 7.62 µg/mL (≈ 20.5 µM)
- EC90 (Botrytis cinerea): 39 µg/mL (≈ 105 µM)

Compound: O=C(Nc1cc(Cl)ccc1Cl)NS(=O)(=O)C1CCCCCC1=O (stereo not drawn)
- inhibition at 50 µg/mL (Fusarium graminearum [1]): 18.1%

Compound: Cc1ccc(NC(=O)NS(=O)(=O)C2CCCCCC2=O)c(C)c1 (stereo not drawn)
- inhibition at 50 µg/mL (Fusarium graminearum [1]): 9.3%

Compound: COc1cc(OC)nc(NC(=O)NS(=O)(=O)C2CCCCCC2=O)n1 (stereo not drawn)
- inhibition at 50 µg/mL (Fusarium graminearum [1]): 18.1%

Compound: O=C(Nc1ccc(Cl)cc1)NS(=O)(=O)C1CCCCCC1=O (stereo not drawn)
- inhibition at 50 µg/mL (Fusarium graminearum [1]): 18.1%

Compound: Cc1ccc(NC(=O)NS(=O)(=O)C2CCCCCC2=O)cc1 (stereo not drawn)
- inhibition at 50 µg/mL (Fusarium graminearum [1]): 18.1%

Compound: O=C(Nc1ccc(Cl)c(Cl)c1)NS(=O)(=O)C1CCCCCC1=O (stereo not drawn)
- inhibition at 50 µg/mL (Fusarium graminearum [1]): 18.1%

Compound: O=C(Nc1cc(Cl)ccc1Cl)NS(=O)(=O)C1CCCCC1=O (stereo not drawn)
- inhibition at 50 µg/mL (Fusarium graminearum [1]): 26.5%

Compound: Cc1ccc(NC(=O)NS(=O)(=O)C2CCCCC2=O)c(C)c1 (stereo not drawn)
- inhibition at 50 µg/mL (Fusarium graminearum [1]): 26.5%

Compound: COc1cc(OC)nc(NC(=O)NS(=O)(=O)C2CCCCC2=O)n1 (stereo not drawn)
- inhibition at 50 µg/mL (Fusarium graminearum [1]): 18.1%

Compound: O=C(Nc1ccc(Cl)cc1)NS(=O)(=O)C1CCCCC1=O (stereo not drawn)
- inhibition at 50 µg/mL (Fusarium graminearum [1]): 18.1%

Compound: Cc1ccc(NC(=O)NS(=O)(=O)C2CCCCC2=O)cc1 (stereo not drawn)
- inhibition at 50 µg/mL (Fusarium graminearum [1]): 18.1%

Compound: O=C(Nc1ccc(Cl)c(Cl)c1)NS(=O)(=O)C1CCCCC1=O (stereo not drawn)
- inhibition at 50 µg/mL (Fusarium graminearum [1]): 18.1%

Compound: COC(=O)Nc1nc2ccccc2[nH]1 [CARBENDAZIM]
- EC50 [2]: 39.8 µg/mL (≈ 208 µM)
- EC90 [2]: 200 µg/mL (≈ 1040 µM)
- EC50 (Fusarium graminearum [3]): 1.95 µg/mL (≈ 10.2 µM)
- EC90 (Fusarium graminearum [3]): 4.46 µg/mL (≈ 23.3 µM)
- EC50 (Rhizoctonia solani): 1.41 µg/mL (≈ 7.37 µM)
- EC90 (Rhizoctonia solani): 2.82 µg/mL (≈ 14.7 µM)
- EC50 [4]: 0.54 µg/mL (≈ 2.82 µM)
- EC90 [4]: 2.98 µg/mL (≈ 15.6 µM)
- EC50 (Pythium aphanidermatum): 20.4 µg/mL (≈ 107 µM)
- EC90 (Pythium aphanidermatum): 75.9 µg/mL (≈ 397 µM)
- EC50 (Verticillium dahliae): 18.2 µg/mL (≈ 95.2 µM)
- EC90 (Verticillium dahliae): 93.3 µg/mL (≈ 488 µM)

Compound: CC12CC1(C)C(=O)N(c1cc(Cl)cc(Cl)c1)C2=O (stereo not drawn) [PROCYMIDONE]
- EC90 (Botrytis cinerea): 5.75 µg/mL (≈ 20.2 µM)
